In ChEMBL document CHEMBL1138497, “Design and synthesis of small molecule glycerol 3-phosphate acyltransferase inhibitors” (J Med Chem, 2009):
pIC50: −log10 of the molar value.

Assay: Inhibition of mitochondrial glycerol 3-phosphate acyltransferase by liquid scintillation counting
How it was run: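 Mitochondrial GPAT preparation added to start reaction in mixture of 14C-labelled glycerol 3-phosphate and palmitoyl-CoA with a range of inhibitor concentrations; acylation quantified by scintillation counting. Triplicate points; IC50 taken as inhibitor level giving 50% of activity seen with DMSO vehicle alone.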

| SMILES | pIC50 |
| --- | --- |
| CCCCCCCCS(=O)(=O)Nc1ccc(O)cc1C(=O)O | 3.94 |
| CCCCCS(=O)(=O)Nc1cccc(CP(=O)(O)O)c1 | 3.85 |
| CCCCCCCCCS(=O)(=O)Nc1ccccc1C(=O)O | 4.61 |
| CCCCCCCCCS(=O)(=O)NCc1ccc(C(=O)O)cc1 | 3.89 |
| CCCCCCCCCCCCCCCCS(=O)(=O)Nc1ccccc1C(=O)O | 4.74 |
| CCCCCCCCS(=O)(=O)Nc1ccc(P(=O)(O)O)cc1 | 4.02 |
| CCCCCS(=O)(=O)Nc1ccc(CP(=O)(O)O)cc1 | 3.83 |
| O=C(O)c1ccccc1NS(=O)(=O)c1ccccc1 | 3.84 |
| CCCCCS(=O)(=O)NCc1ccc(C(=O)O)cc1 | 3.60 |
| CCCCCCCCCS(=O)(=O)Nc1ccccc1CP(=O)(O)O | 4.09 |
| CCCCCCCCS(=O)(=O)Nc1ccc(F)cc1C(=O)O | 4.05 |
| O=C(O)c1ccccc1NS(=O)(=O)CCc1ccccc1 | 3.82 |
| O=C(O)c1cccc(NS(=O)(=O)Cc2ccccc2)c1 | 3.75 |
| O=C(O)c1ccccc1NS(=O)(=O)c1ccc(Cl)cc1 | 3.97 |
| CS(=O)(=O)Nc1ccccc1C(=O)O | 3.88 |
| CCCCCCCCCS(=O)(=O)Nc1cccc(CP(=O)(O)O)c1 | 4.20 |
| O=C(O)c1ccccc1NS(=O)(=O)Cc1ccccc1 | 3.85 |
| CCCCCCCCCS(=O)(=O)NCc1cccc(C(=O)O)c1 | 4.08 |

| SMILES | pIC50 |
| --- | --- |
| CCCCCCCCS(=O)(=O)Nc1cccc(P(=O)(O)O)c1 | 4.14 |
| CCCCCS(=O)(=O)Nc1ccccc1CP(=O)(O)O | 3.89 |
| CCCCCCCCCS(=O)(=O)Nc1ccc(C(=O)O)cc1 | 4.05 |
| CCCCCCCCCCCCCCS(=O)(=O)Nc1ccccc1C(=O)O | 4.76 |
| O=C(O)c1ccc(NS(=O)(=O)Cc2ccccc2)cc1 | 3.66 |
| CCCCCS(=O)(=O)NCc1ccccc1C(=O)O | 3.66 |
| O=C(O)c1cccc(NS(=O)(=O)c2ccc(Cl)cc2)c1 | 4.12 |
| CCCCCS(=O)(=O)NCc1cccc(C(=O)O)c1 | 3.51 |
| O=C(O)c1ccc(NS(=O)(=O)c2ccc(Cl)cc2)cc1 | 3.97 |
| O=C(O)c1cccc(NS(=O)(=O)CCc2ccccc2)c1 | 3.79 |
| CCCCCCCCS(=O)(=O)Nc1ccccc1P(=O)(O)O | 4.13 |
| O=C(O)c1cccc(NS(=O)(=O)c2ccccc2)c1 | 3.86 |
| CCCCCCCCCS(=O)(=O)Nc1cccc(C(=O)O)c1 | 4.13 |
| O=C(O)c1ccc(NS(=O)(=O)c2ccccc2)cc1 | 3.82 |
| CCCCCCCCCS(=O)(=O)Nc1ccc(Cl)cc1C(=O)O | 4.50 |
| CCCCCCCCCS(=O)(=O)NCc1ccccc1C(=O)O | 4.18 |
| O=C(O)c1ccc(NS(=O)(=O)CCc2ccccc2)cc1 | 3.69 |
| CCCCCCCCCS(=O)(=O)Nc1ccc(CP(=O)(O)O)cc1 | 4.09 |
